Screening data (PubChem BioAssay)
Most compounds without a hit are left out; they make up all but 3.3% or so of the library.
Jurkat tox 60K: cytotoxicity toward Jurkat T cells, primary screen, cytotoxicity control, cell-based, Jurkat E6.1, 60K MLSMR library; Jurkat E6.1 viability, ATP luminescence, 48 h; inhibition, % at 4 µM; hit rate 1.2% among 56,000;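 active means inhibition above the mean inhibition of all tested compounds plus 3 SD, cut at about 28% in these data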
5HT1a ag: human 5-HT1a receptor agonists, primary screen, cell-based, CHO, Ga15 NFAT-bla reporter; AID 567, 2006; hit rate 0.56% among 65,000; activation, % at 10 µM; CHO 5-HT1a Ga15 NFAT-bla reporter, FRET ratio; 0% basal, 100% maximal reference agonist; 5-hydroxytryptamine receptor 1A (Homo sapiens), P08908;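 active means activation above the screen-wide mean activation plus 3 SD, cut at about 19% in these data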;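 further: 0% = DMSO wells and 100% = 5-CT at EC100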
Target sequence (P08908 whole entry, looked up): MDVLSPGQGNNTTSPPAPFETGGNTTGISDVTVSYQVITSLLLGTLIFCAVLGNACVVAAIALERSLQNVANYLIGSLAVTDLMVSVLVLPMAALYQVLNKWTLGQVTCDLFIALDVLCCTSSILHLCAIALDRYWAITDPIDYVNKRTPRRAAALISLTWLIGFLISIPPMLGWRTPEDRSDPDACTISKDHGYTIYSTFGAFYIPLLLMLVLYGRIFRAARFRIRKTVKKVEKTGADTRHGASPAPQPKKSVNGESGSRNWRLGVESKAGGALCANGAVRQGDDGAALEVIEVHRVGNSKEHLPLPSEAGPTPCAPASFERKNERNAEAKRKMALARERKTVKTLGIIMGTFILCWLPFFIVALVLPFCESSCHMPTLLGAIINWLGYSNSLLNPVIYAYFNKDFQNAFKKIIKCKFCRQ
5-HT1A blocker: human 5-HT1a receptor antagonists, primary screen, cell-based, CHO, Ga15 NFAT-bla reporter; 5-hydroxytryptamine receptor 1A (Homo sapiens), P08908; CHO 5-HT1a Ga15 NFAT-bla reporter, antagonist mode; inhibition, % at 10 µM; hit rate 0.68% among 62,000; AID 612, 2007;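 active means inhibition above the mean of all tested compounds plus 3 SD, cut at about 43% in these data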;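 further: receptor stimulated by 5-CT agonist at 100 nM near EC80; beta-lactamase reporter measured by ratiometric fluorescence of a cleavable substrate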
HEK293 NFkB inh: inhibitors of PMA/ionomycin-induced NF-kB reporter, primary screen, antigen receptor NF-kB inhibitor project, cell-based, HEK-293 luciferase reporter, luminescence; HEK-293 NF-kB luciferase reporter; inhibition, % at 3 µM; hit rate 0.21% among 62,000;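 active means inhibition above the mean of all tested compounds plus 3 SD, cut at about 40% in these data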;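 further: 0% = stimulated DMSO wells and 100% = 10 µM reference inhibitor 5653914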
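Reagent: PMA plus ionomycin mix as NF-kB-activating stimulus. Assay system: NF-kB luciferase reporter HEK-293 cells. Technique: luminescence from luciferase substrate reagent. Incubation: 1 h compound pre-incubation, 16 h PMA/ionomycin at 37 °C. Benchmarks: DMSO only as uninhibited control, 10 µM reference inhibitor as full inhibition. Repeats: tested once.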
HTR1E agonist: 5-HT1E receptor agonists, primary screen, cell-based, HTS. hit rate 0.69% among 65,000. activation, % at 6 µM. 5-hydroxytryptamine receptor 1E (Homo sapiens), P28566. CHO 5-HT1E Ga15 NFAT-bla reporter, FRET; 0% DMSO wells, 100% control agonist wells. AID 574, 2007;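 active means activation above a set limit, the screen-wide mean activation plus 3 SD, cut at about 8.5% in these data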;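 further: 100% = positive control agonist at 1 µM giving full maximal response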
HTR1E antagonist: 5-HT1E receptor antagonists, primary screen, cell-based, HTS; 5-hydroxytryptamine receptor 1E (Homo sapiens), P28566; CHO 5-HT1E Ga15 NFAT-bla reporter, FRET, antagonist; inhibition, % at 6 µM; hit rate 0.99% among 65,000;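 active means inhibition above a set limit, the mean inhibition across every tested compound plus 3 SD, cut at about 29% in these data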;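 further: signal is the 460 over 535 nm emission ratio of beta-lactamase substrate; 0% = agonist plus DMSO wells and 100% = wells without agonist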
An asterisk follows results filed as active; . = no result given.

SMILES	Jurkat tox 60K	5HT1a ag	5-HT1A blocker	HEK293 NFkB inh	HTR1E agonist	HTR1E antagonist
CCN(C(=O)c1cc2cc3ccc(C)cc3nc2o1)c1ccc(OC)cc1	4	-2	46*	19	-1	-6
CCOC(=O)C1CCN(C(=O)COc2ccc(S(=O)(=O)NC(C)C)cc2Cl)CC1	-9	48*	-7	10	0	1
Cc1cc(C(=O)COC(=O)c2n[nH]c3ccccc23)c(C)n1C	3	2	9	-13	0	-4
CSc1ccccc1NC(=O)c1cccnc1	-5	-1	-12	1	48*	-3
COC(=O)c1ccc(CSc2nc(C)nc3sc(C)c(C)c23)o1	1	-4	50*	9	-1	33*
CC(C)CCSc1nc(N)c(C#N)cc1C#N	-5	1	11	-5	-1	15
COC(=O)c1ccc2c(=O)n(CCC3=CCCCC3)c(SCC(=O)N3CCCC3)nc2c1	.	0	-1	10	0	4
COc1cc2c(C(=O)N3CCN(Cc4ccc5c(c4)OCO5)CC3)cn(C)c(=O)c2cc1OC	.	0	1	12	-1	11
CCOC(=O)c1cnc(SCC(=O)c2ccccc2)nc1N	4	-1	-4	-25	0	-5
Cc1cc(NC(=O)COc2cccc(Oc3ccccc3)c2)no1	50*	-7	5	-4	0	-10
CCOc1ccc2nc(NC(=O)CN3CCC(n4nnc5cc(F)ccc54)CC3)sc2c1	16	1	8	17	0	5
CC(C)Nc1nc(C#N)nc(NC(C)C)n1	11	1	-1	12	0	31*
Cc1ccc(/C=c2/sc3nnc(-c4ccccc4Cl)n3c2=O)o1	0	0	46*	-2	0	0
CC(=O)Nc1ccccc1OCC(=O)c1cc(C)n(Cc2cccs2)c1C	100*	-1	47*	55*	0	5
CC(C)COC(=O)N1CC(O)CC1C(=O)O (centres undefined)	6	-2	10	16	-1	10
CCN(CC)c1ccc(-c2nn3c(-c4ccccc4OC)nnc3s2)cc1	99*	1	70*	58*	1	67*
COc1ccc2c(CC#N)c[nH]c2c1	4	2	13	14	-2	5
Cn1c(=O)n(CCN2CCOCC2)c(=O)c2c1nc1n2CCN1c1ccccc1	8	-1	9	3	1	4
COc1cc2c(cc1OC)C(COc1ccc(F)cc1)N(C(=O)c1ccco1)CC2 (centres undefined)	.	1	30	18	0	18
CCN(CC)CCCNc1oc(-c2cccc(Cl)c2)nc1C#N	-14	0	-7	24	-1	-7
Cn1c(C(=O)N(Cc2ccccc2)Cc2cccs2)cc2sccc21	0	0	43*	4	0	9
CCOc1ccccc1-c1nnc(SCC(=O)NC2CC3CCC2C3)n1CC (centres undefined)	0	-5	2	19	11*	-1
Cn1c(=O)c2c(nc(NCCCO)n2Cc2cccc(Br)c2)n(C)c1=O	23	-1	-13	22	-1	6
Nc1c(S(=O)(=O)c2cccs2)c2nc3ccccc3nc2n1/N=C/c1cccc(O)c1	9	1	-6	22	0	5
CC1Cc2cc(-c3csc(NC(=O)Cc4cccs4)n3)ccc2N1S(C)(=O)=O (centres undefined)	74*	-1	-8	39	0	7
SMILES	Jurkat tox 60K	5HT1a ag	5-HT1A blocker	HEK293 NFkB inh	HTR1E agonist	HTR1E antagonist
COC(=O)c1cn(C(=O)c2ccco2)c2ccccc12	-13	-2	-5	18	0	-5
O=C(c1cc2ccccc2o1)N1CCN(c2ccccc2Cl)CC1	-1	0	-3	13	0	1
Cc1nc(SCCO)c2oc3ccccc3c2n1	0	1	-2	15	2	18
COc1ccc(N=c2oc3cc(O)ccc3cc2C(=O)NCC2CCCO2)c(OC)c1 (centres undefined)	6	70*	-119	11	19*	-13
O=C(c1ccc(COc2c(F)c(F)cc(F)c2F)o1)N1CCN(c2ccc(Cl)cc2)CC1	0	2	6	8	-1	0
O=C(O)CCC(=O)N1CCN(c2nc3ccccc3s2)CC1	4	-2	12	-2	15*	4
Cc1cccc(Cn2c(NCC(C)O)nc3c2c(=O)n(C)c(=O)n3C)c1 (centres undefined)	39*	0	-18	12	0	-4
CCNc1ccc(C(=O)OCC)cc1NC(=O)c1cccc(N(C)C)c1	.	-4	28	42*	0	45*
O=C(CN1C(=O)C2CC=CCC2C1=O)Nc1ccc(S(=O)(=O)NC2=NCCCCC2)cc1 (centres undefined)	-6	1	-6	12	-1	-6
O=c1oc2c3c4c(cc2cc1-c1nc2ccccc2[nH]1)CCCN4CCC3	-3	0	-10	-49	0	4
CCCCc1nc(SCC(=O)Nc2ccc(S(N)(=O)=O)cc2)n[nH]1	1	-1	-5	9	14*	0
c1ccc(CC2CCN(c3nnnn3-c3ccccc3)CC2)cc1	-2	-1	8	5	-1	32*
CCOC(=O)C(C(=O)OCC)C(CC(=O)C1CC1)c1ccccc1 (centres undefined)	-5	-3	32	15	-1	6
CN(C)Cc1cc(C(C)(C)c2cc(CN(C)C)c(O)c(CN(C)C)c2)cc(CN(C)C)c1O	0	75*	-10	14	0	-11
CC1CCCN(c2ncnc3c2cnn3-c2ccc(Cl)cc2)C1 (centres undefined)	-7	1	-13	71*	0	8
CCN1CCN(c2nc3c(c(=O)[nH]c(=O)n3C)n2CCCSc2ncccn2)CC1	-8	62*	-6	10	0	0
c1ccc(COc2ccc(Nc3ncnc4nc[nH]c34)cc2)cc1	3	-2	-11	0	-2	1
Nc1nonc1/C(=N/O)N1CCN(CCO)CC1	8	-2	1	19	0	-18
O=C(COc1ccccc1)NCCc1cn2ccsc2n1	-1	-3	-10	3	1	-1
CCCn1c(Sc2nnnn2-c2ccccc2)n[nH]c1=O	-2	-2	0	11	1	4
